The text below walks through data of ChEMBL document CHEMBL4513216, “Probing the Open Global Health Chemical Diversity Library for Multistage-Active Starting Points for Next-Generation Antimalarials” (ACS Infect Dis, 2020).

The series can be described thus: Toxicity liver stage against HepG2, at 10uM. The format is cell-based. The arrangement: test concentration 10 uM, cell line HepG2-A16-CD81EGFP. The note with it: human, HepG2-A16-CD81EGFP cells; read-out: INHIBITION
Summed up: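 Uninfected HepG2-A16-CD81EGFP cells, 3 × 10^3 per well, 1536-well, plated on prespotted compound at 10 μM final, parasite-free screening media added to match infected plates; puromycin 10 μM positive, DMSO 0.5% negative; run in parallel with 48 h PbLuc assay at 37 °C, 5% CO2; viability by CellTiter-Glo luminescence, normalized to controls.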

On to `CN(C)C(=O)CN1CCOCC2(CCN(CC3CCOC3)CC2)C1` (stereo not drawn), for which the cytotoxicity at 10 µM came out at 7.54%.

For the compound `Cc1nnc(SCc2cccc(F)c2)n1CC(N)=O`, the cytotoxicity at 10 µM was -6.58%.

With `COc1cccc(CN(Cc2ccco2)Cc2cnc(C)n2C)c1`, the cytotoxicity at 10 µM was found to be 3.65%.

For `CCN1CCN(c2ccc(CNC(=O)c3cnn(C)c3C)cn2)CC1`, the cytotoxicity at 10 µM is -11.1%.

On to `CNC(=O)C1CCCCN1C(=O)c1sc(-c2ccc(C)o2)nc1C` (stereo not drawn), for which the cytotoxicity at 10 µM amounted to 4.45%.

As to `CNC(=O)C1(Cc2cc(C(C)C)no2)CCN(Cc2cccnc2)C1` (stereo not drawn), the cytotoxicity at 10 µM stood at 4.61%.

Consider `CC(NCC1CCN(CCO)CC1)c1ccc(C(F)(F)F)cc1` (stereo not drawn), for which the cytotoxicity at 10 µM is -7.28%.

Regarding `Cc1noc(CNc2ccccc2CC(=O)N(C)C)n1`, the cytotoxicity at 10 µM was 2.69%.

As for `CN(CCCO)C(=O)c1cc(COc2ccc3c(c2)CCCC3)on1`, the cytotoxicity at 10 µM is -148%.

`COc1ccc(C(C)NCCc2ccc(NC(C)=O)cc2)cc1F` (stereo not drawn): the cytotoxicity at 10 µM is 6.75%.

Take `Cc1cc(NC(=O)NCCc2ccccc2)n(C)n1`: the cytotoxicity at 10 µM is -9.19%.

Regarding `OC1(CNc2ccc(Br)cn2)CCOCC1`, the cytotoxicity at 10 µM stood at 6.91%.

Turning to `CN(C)C(=O)N1CCn2nc(CNC(=O)CCC(F)(F)F)cc2C1`, the cytotoxicity at 10 µM was 5.6%.

In the case of `Cc1nonc1OCCNC(=O)COc1ccc(F)cc1F`, the cytotoxicity at 10 µM was -1.17%.

On to `NC(=O)CSCCC(=O)N1CCCC1c1ccsc1` (stereo not drawn), for which the cytotoxicity at 10 µM is -13.6%.

As for `NC(=O)CNC(c1ccccc1)c1ccc(OC(F)F)cc1` (stereo not drawn), the cytotoxicity at 10 µM was 58.2%.

As for `COc1ccccc1CN1C(=O)O[C@@H]2CN(C(C)C)C[C@@H]21`, the cytotoxicity at 10 µM was found to be 3.99%.

Take `Cc1cc(CNC(=O)c2ccc(C(C)N3CCCCC3)o2)[nH]n1` (stereo not drawn): the cytotoxicity at 10 µM is -12.6%.

In the case of `CN(CC(O)C(F)(F)F)C(=O)Nc1cccc(Cn2cccn2)c1` (stereo not drawn), the cytotoxicity at 10 µM amounted to 5.79%.

Consider `COCc1cc(CC2(NC3CCCCC3)COC2)no1`, for which the cytotoxicity at 10 µM amounted to 0.66%.

In the case of `O=C(COCc1ccccc1Cl)N1CCN(c2cnccn2)CC1`, the cytotoxicity at 10 µM worked out at 7.57%.

With `CCc1c(C(=O)NCC2CCS(=O)(=O)C2)cnn1-c1ccccc1` (stereo not drawn), the cytotoxicity at 10 µM was -8.22%.

Consider `O=C(N1CCCC1)N1CCC2(CC1)C(=O)N(CC1CC1)c1ccccc12`, for which the cytotoxicity at 10 µM amounted to 7.15%.

For the compound `COc1cccc(C(C(=O)O)N2CCCN(C3CCCC3)CC2)c1OC` (stereo not drawn), the cytotoxicity at 10 µM was -11.3%.

On to `C=C(Br)CN(C)C1CCN(CCc2ccccn2)CC1`, for which the cytotoxicity at 10 µM was determined as 0.953%.

For `COCC1c2c(cnn2C)CCN1Cc1ccsc1` (stereo not drawn), the cytotoxicity at 10 µM was -13.3%.

As for `CC(C)c1cc(N[C@H](C(N)=O)C(C)C)n2nccc2n1`, the cytotoxicity at 10 µM was -1.56%.

With `CC(=O)Nc1ccc(CN(C)Cc2snnc2C)cc1`, the cytotoxicity at 10 µM was -2.17%.

Regarding `CN(Cc1ccco1)C1COC2(CCN(Cc3nccs3)CC2)C1` (stereo not drawn), the cytotoxicity at 10 µM is 2.93%.

For `CN1CSC[C@H]1C(=O)N1CCC(Cc2ccccc2F)CC1`, the cytotoxicity at 10 µM was determined as 1.01%.

On to `CCn1cc(S(=O)(=O)N2CCCCCC2c2cc(C)on2)cn1` (stereo not drawn), for which the cytotoxicity at 10 µM was found to be 7.43%.

On to `CCN(Cc1nc2c(cnn2C)c(=O)[nH]1)Cc1cccs1`, for which the cytotoxicity at 10 µM worked out at 1.49%.

Consider `COC(=O)[C@@H]1C[C@@H](O)CN1Cc1ccn(-c2ccc(F)cc2)n1`, for which the cytotoxicity at 10 µM was -5.17%.

`COCC(=O)N1C[C@H]2CNC[C@@]2(C(=O)NCc2cccc3[nH]ccc23)C1`: the cytotoxicity at 10 µM was found to be 6.65%.

For `Cc1ccc(C(=O)N2CCN(CC(C)O)CC2)cc1S(C)(=O)=O` (stereo not drawn), the cytotoxicity at 10 µM is -2.96%.

As for `Cc1cc(NCCS(C)(=O)=O)n2nc(C)cc2n1`, the cytotoxicity at 10 µM was -14%.

On to `O=S(=O)(NC1CCCOC1)c1ccc(C(F)(F)F)nc1` (stereo not drawn), for which the cytotoxicity at 10 µM is -1.38%.

On to `CCCN(CCC)S(=O)(=O)N(C)Cc1ccncc1`, for which the cytotoxicity at 10 µM amounted to 12.2%.

For the compound `Cc1cc(-c2nccs2)nc(C2CCN(Cc3cccs3)CC2)n1`, the cytotoxicity at 10 µM was 6.81%.

As to `CC(=O)C1(c2ccccc2)CCN(C(=O)CC2CNCCO2)CC1` (stereo not drawn), the cytotoxicity at 10 µM is -4.46%.

For the compound `Cc1ccccc1S(=O)(=O)N1CCC(c2[nH]ncc2C)C1` (stereo not drawn), the cytotoxicity at 10 µM was -21.1%.

For the compound `COCCN1CCCC1c1ccnc(-c2ccccc2)n1` (stereo not drawn), the cytotoxicity at 10 µM came to 1.09%.

Take `Cc1ccnc(C2CCN(c3ccnc(C)n3)C2)n1` (stereo not drawn): the cytotoxicity at 10 µM is -0.485%.

With `Cc1ccc(CC(=O)NCC(O)c2cc(Cl)cc(Cl)c2)cn1` (stereo not drawn), the cytotoxicity at 10 µM is -3.69%.

For the compound `CN1CCN(Cc2ccoc2)Cc2cccnc21`, the cytotoxicity at 10 µM is 0.899%.

Take `Cc1cc2c(cc1CN1CCCCC1CCn1ccnc1C)OCO2` (stereo not drawn): the cytotoxicity at 10 µM turned out to be 3.09%.

Regarding `CCn1cnnc1CNC(=O)N1CCC(O)CC1`, the cytotoxicity at 10 µM is -4.86%.

For `CCN1CCC(NC(=O)CN2CCCC2Cn2nc(C)cc2C)CC1` (stereo not drawn), the cytotoxicity at 10 µM is -6.83%.

In the case of `COCCCN1C(=O)CC[C@H]2CN(Cc3ncc[nH]3)CC[C@H]21`, the cytotoxicity at 10 µM was -0.462%.

Regarding `CN(CC(=O)N1CCC(OCc2cccnc2)CC1)c1ccccc1`, the cytotoxicity at 10 µM was determined as 7.56%.

Regarding `CC(=O)N(C)Cc1ccccc1NCc1c(C)cccc1C`, the cytotoxicity at 10 µM was -4.54%.

Regarding `CSCCNC(=O)C1CCC(=O)N(C2CCCC2)C1` (stereo not drawn), the cytotoxicity at 10 µM is -3.75%.

In the case of `Cc1csc(CN2CC(CO)Oc3ccccc32)n1` (stereo not drawn), the cytotoxicity at 10 µM was 6.62%.

Take `CNC(=O)c1ccc(C2CN(c3cc(C)nc(N)n3)CCO2)nc1` (stereo not drawn): the cytotoxicity at 10 µM is 2.02%.

Take `Cc1nn(CCNC(C)Cn2ccnc2)c(C)c1Cl` (stereo not drawn): the cytotoxicity at 10 µM was -5.19%.

Turning to `CCOc1ccc(SCCS(=O)(=O)CC)cc1`, the cytotoxicity at 10 µM was -2.91%.

In the case of `O=C1[C@H]2CN(CC3CCOCC3)C[C@H]2CN1Cc1cccc(F)c1`, the cytotoxicity at 10 µM is -118%.

`Cc1noc(C)c1CN1C[C@@H]2COC[C@H](C(=O)N3CCCO3)[C@@H]2C1`: the cytotoxicity at 10 µM is -66.6%.

In the case of `Cc1cccc(Oc2ccccc2CNC(=O)C2CCC(=O)NC2)c1` (stereo not drawn), the cytotoxicity at 10 µM is 10.6%.

In the case of `COc1ccc(Cl)cc1CS(=O)(=O)CC(=O)NC(C)CCC(C)C` (stereo not drawn), the cytotoxicity at 10 µM was determined as 11%.

With `Cc1ccc(NC2CCN(C(=O)CCCn3ccnc3C)CC2)nn1`, the cytotoxicity at 10 µM was -11.8%.

Turning to `Cc1ccc(OCC(=O)NS(=O)(=O)c2cccnc2)cc1C`, the cytotoxicity at 10 µM was 4.36%.

With `CC1Cc2ccccc2N1Cc1occc1C(=O)NCC(=O)N(C)C` (stereo not drawn), the cytotoxicity at 10 µM stood at 8.13%.

Regarding `CN(C(=O)Cn1nc(-c2ccc(F)cc2)oc1=O)c1ccccc1`, the cytotoxicity at 10 µM is -0.267%.

With `CCc1cnc(NCCS(=O)(=O)CC(C)C)nc1`, the cytotoxicity at 10 µM was -13%.

On to `c1nc2n(c1CN1CCCCC1)CCN(C1CCOC1)CC2` (stereo not drawn), for which the cytotoxicity at 10 µM was -152%.

Take `COc1ccccc1N1CCC(CNS(=O)(=O)c2cccc(C#N)c2)C1` (stereo not drawn): the cytotoxicity at 10 µM was -4.13%.

Consider `COCC(=O)N1CCC(C(=O)Nc2ccc(S(N)(=O)=O)cc2)CC1`, for which the cytotoxicity at 10 µM is -1.47%.

On to `CC(COc1ccccc1)NCc1nncn1C1CCCCC1` (stereo not drawn), for which the cytotoxicity at 10 µM was -4.23%.

Consider `Cn1cc(CN2CCCC(O)C2)c(-c2ccccc2F)n1` (stereo not drawn), for which the cytotoxicity at 10 µM was -2.31%.

As for `CCCN1C(=O)c2ccccc2C1OC` (stereo not drawn), the cytotoxicity at 10 µM is -10.1%.

As to `Cc1cc(C(=O)N2CC[C@@H]3CN(c4ncccn4)CCO[C@@H]3C2)c(C)o1`, the cytotoxicity at 10 µM stood at 3.52%.

On to `CN(C)CCN(C)C(=O)NC1CCC(Oc2ccccc2C#N)CC1` (stereo not drawn), for which the cytotoxicity at 10 µM was -21.8%.

Turning to `COc1ccc(CN2CCCCC2CNC(=O)OC(C)(C)C)cc1F` (stereo not drawn), the cytotoxicity at 10 µM is -2.26%.

Take `Cn1cc(C(=O)N2CCCC2c2ccc3c(c2)OCCO3)ccc1=O` (stereo not drawn): the cytotoxicity at 10 µM came out at 3.92%.

Regarding `COc1ccccc1C(=O)N1CCN(C(=O)CCCc2cn[nH]c2)CC1`, the cytotoxicity at 10 µM is 2.68%.

For `COCCN1C[C@@H](C)[C@@]2(COCCN(C(=O)c3ccccn3)C2)C1`, the cytotoxicity at 10 µM came out at 9.58%.

As to `Cc1ccc(NC(=O)Nc2c[nH]c(=O)[nH]c2=O)c(C)c1`, the cytotoxicity at 10 µM came out at 18.2%.

Consider `O=c1[nH]ncc(NCCOc2cccc(Br)c2)c1Cl`, for which the cytotoxicity at 10 µM turned out to be 41.8%.

Consider `CSc1cc2c(cc1NC(=O)NCC1CCOC1)OCCO2` (stereo not drawn), for which the cytotoxicity at 10 µM was -4.54%.

`CN1C[C@H](c2ccccc2)[C@H]2CN(C(=O)Cc3cccc(O)c3)CC[C@H]21`: the cytotoxicity at 10 µM stood at 4.98%.

In the case of `CC(C)(C)CN1CCCC2(CCN(C(=O)c3cn[nH]c3)C2)C1` (stereo not drawn), the cytotoxicity at 10 µM was determined as 2.87%.

As for `CCS(=O)(=O)N1CCc2c(cnc(-c3cccnc3)c2C(=O)O)C1`, the cytotoxicity at 10 µM came to 2.66%.

Consider `Cc1noc(C2CCCN(Cn3cc(Cl)cn3)C2)n1` (stereo not drawn), for which the cytotoxicity at 10 µM is 2.42%.

Regarding `Cc1ccc(CNCC2Cn3nnc(-c4cnn(C)c4)c3CO2)o1` (stereo not drawn), the cytotoxicity at 10 µM stood at 2.42%.

Take `COC(=O)C(NC(=O)c1cc(F)cc(F)c1)c1cccnc1` (stereo not drawn): the cytotoxicity at 10 µM is -39.1%.

As to `O=C(Cn1ncc(N2CCCC2)cc1=O)Nc1ccc2nccnc2c1`, the cytotoxicity at 10 µM came out at 1.83%.

On to `CC(C)c1nc(CSc2nnc(-c3cccs3)n2CC(N)=O)no1`, for which the cytotoxicity at 10 µM was -142%.

Take `Cc1cnccc1CN(C)Cc1c[nH]nc1-c1ccc(F)cc1F`: the cytotoxicity at 10 µM was -5.93%.

Turning to `Cc1cc(C)c(CNC(=O)Cc2ccc3c(c2)CCCC3)c(=O)[nH]1`, the cytotoxicity at 10 µM was -7.39%.

Regarding `COc1cccc(SCC(=O)N2CCC(N3CCCC(O)C3)CC2)c1` (stereo not drawn), the cytotoxicity at 10 µM is -18.7%.

For `CCC(CC)n1nc(C)cc1NC(=O)C1CCOC1` (stereo not drawn), the cytotoxicity at 10 µM was -5.15%.

`COCc1cc(N(C)CCC(O)c2ccccc2)n2nccc2n1` (stereo not drawn): the cytotoxicity at 10 µM was -2.49%.

Take `COc1cccc(N2CCC(CNC(=O)CN3CSCC3=O)C2)c1` (stereo not drawn): the cytotoxicity at 10 µM worked out at 0.342%.

For the compound `c1nc(NCc2cc3n(n2)CCN(C2CCCCC2)C3)c2nc[nH]c2n1`, the cytotoxicity at 10 µM is 24.2%.

As to `COCC(Nc1ncnc2sc(C)c(C)c12)c1ccnn1C` (stereo not drawn), the cytotoxicity at 10 µM was -4.53%.

For the compound `CCC1CN(C(=O)c2cccc(OCc3cscn3)c2)CCO1` (stereo not drawn), the cytotoxicity at 10 µM was -7.51%.

With `COc1cc(CN(C)Cc2ccncc2)c(SC)cc1OC`, the cytotoxicity at 10 µM came to 5.54%.
